Blank lines part the entries; values can stand above or below the compound they belong to.
Columns and labels:
[1] = phase 3 maintenance trials ref 25-27; cited from earlier work
[2] = Non-compartmental pharmacokinetics; format: in vivo, human
Procedure, shortened: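 Patients took oral drug twice daily, continuously, at 50–500 mg BID. Plasma parent drug and active metabolite M8 were measured by a validated assay. Parameters were derived non-compartmentally on day 1 and reported as geometric mean (SD). Accumulation indices for Cmax and AUC0–8 were compared with theoretical values from D1 half-lives. Dose proportionality was tested on day-1 Cmax and AUC0-inf (95% CI of coefficient including 1).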

sporadic ovarian cancer = sporadic ovarian cancer ref 43; cited from earlier work
[3] = metabolite M8, geometric mean (SD)

Compound: CNCc1ccc(-c2[nH]c3cc(F)cc4c3c2CCNC4=O)cc1 [rucaparib]
grade 3 or 4 anemia [1]: 19%

M8/ABT-888 metabolic ratio, AUC0-inf ([2]; day 1): 0.21 (1.9) | M8/ABT-888 metabolic ratio, Cmax ([2]; day 1): 0.11 (1.8) | theoretical accumulation index ([2]; metabolite M8, from D1 half-lives, geometric mean (SD)): 1.51 (1.25) | accumulation index for AUC0–8 [2, 3]: 1.59 (1.41) | accumulation index for Cmax [2, 3]: 1.51 (1.34)
Compound: CC1(c2nc3c(C(N)=O)cccc3[nH]2)CCC(=O)N1 (stereo not drawn) [M8]

Compound: NC(=O)c1cccc2cn(-c3ccc([C@@H]4CCCNC4)cc3)nc12 [niraparib]
grade 3 or 4 anemia [1]: 25%

Compound: O=C(c1cc(Cc2n[nH]c(=O)c3ccccc23)ccc1F)N1CCN(C(=O)C2CC2)CC1 [olaparib]
grade 3 or 4 anemia [1]: 19% | patients with objective responses (sporadic ovarian cancer): 24%

Source: publication PMC9116722 (Cancer chemotherapy and pharmacology, 2022)
